Measured values from ChEMBL document CHEMBL1833896, “Acylglycinamides as inhibitors of glycine transporter type 1” (Bioorg Med Chem Lett, 2011).

How the values were obtained:
[1] = Lipophilicity, log D of the compound; assay type: physicochemical; conditions: chromatographic hydrophobicity index (CHI) method
How it was run: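 Lipophilicity was measured by a chromatographic method.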

[2] = Intrinsic clearance in human microsomes; assay type: ADME, Microsome
[3] = Intrinsic clearance in rat microsomes; assay type: ADME, Microsome
[4] = Oral bioavailability in rat; assay type: ADME, organism-based; conditions: in vivo
[5] = Ratio of drug level in brain to blood in rat; assay type: ADME, tissue-based; conditions: read-out: BBR
Rattus norvegicus = species on record: Rattus norvegicus; experiment: Liver blood flow in rat; assay type: ADME, organism-based

With `COc1ccc(C(=O)N(Cc2cc(-c3ccccc3)on2)C2CCCCC2)cc1` the logD [1] was 4.2.
`COc1ccc(C(=O)N(Cc2ccc(-c3ccc(Cl)cc3)o2)C2CCCCC2)cc1` showed a logD [1] of 5.
In the case of `O=C(CN(C(=O)c1ccc(N2CCCC2)cc1)C1CCCCC1)Nc1cc(F)cc(F)c1`, the logD [1] is reported as 4.5.
For `O=C(CN(C(=O)c1ccc(-c2ccccn2)cc1)C1CCOCC1)Nc1cc(F)cc(F)c1`, the CL [2] was under 0.5 mL/min/g, the CL [3] was 0.6 mL/min/g and the bioavailability [4] was 25%. For the same molecule, the Kp [5] was 0.2, the logD [1] was 2.5 and the QH (Rattus norvegicus) was 75%.
With `COCC(C)N(CC(=O)Nc1cc(F)cc(F)c1)C(=O)c1ccc(-c2ccccn2)cc1` (configuration not stated) the CL [2] was 5.8 mL/min/g, the CL [3] was 4.2 mL/min/g and the logD [1] was 3.
With `COCCN(CC(=O)Nc1cc(F)cc(F)c1)C(=O)c1ccc(-c2ccccn2)cc1` the CL [2] was 1.5 mL/min/g and the CL [3] was 3 mL/min/g.
Work on `CC(C)N(CC(=O)Nc1cc(F)cc(F)c1)C(=O)c1ccc(-c2ccccn2)cc1` yielded a CL [2] of under 0.5 mL/min/g, a CL [3] of 1.8 mL/min/g and a logD [1] of 3.
For `O=C(CN(C(=O)c1ccc(-c2ccccn2)cc1)C1CCCOC1)Nc1cc(F)cc(F)c1` (racemic), the CL [2] was 2.9 mL/min/g, the CL [3] was 2 mL/min/g and the bioavailability [4] was 15%. The Kp [5] was 0.2, the logD [1] was 2.7 and the QH (Rattus norvegicus) was 75%.
Molecule `CN1CCC(C(=O)N(CC(=O)Nc2cc(F)cc(F)c2)C2CCCCC2)CC1` has a logD [1] of 1.8.
Work on `O=C(CN(C(=O)c1ccc(-c2ccccn2)cc1)C1CCCCC1)Nc1cc(F)cc(F)c1` yielded a CL [2] of 5.2 mL/min/g, a CL [3] of 15.4 mL/min/g and a logD [1] of 3.7.
For `O=C(CN(C(=O)c1ccc(N2CCCC2)nc1)C1CCCCC1)Nc1cc(F)cc(F)c1`, the logD [1] was 3.6.
`CCC(COC)N(CC(=O)Nc1cc(F)cc(F)c1)C(=O)c1ccc(-c2ccccn2)cc1` (configuration not stated) showed a CL [2] of 9.6 mL/min/g, a CL [3] of 6.7 mL/min/g and a logD [1] of 3.3.
With `CN(C)CCOc1ccc(C(=O)N(CC(=O)Nc2cc(F)cc(F)c2)C2CCCCC2)cc1` the logD [1] was 2.4.
Molecule `O=C(CN(CC1CCC1)C(=O)c1ccc(-c2ccccn2)cc1)Nc1cc(F)cc(F)c1` has a CL [2] of 2 mL/min/g, a CL [3] of 4.8 mL/min/g and a logD [1] of 3.5.
Work on `COc1ccc(C(=O)N(Cc2c[nH]c(-c3ccccc3)n2)C2CCCCC2)cc1` yielded a logD [1] of 2.9.
In the case of `CC(C)CN(CC(=O)Nc1cc(F)cc(F)c1)C(=O)c1ccc(-c2ccccn2)cc1`, the CL [2] is reported as 1.3 mL/min/g, the CL [3] is reported as 4.9 mL/min/g and the logD [1] is reported as 3.3.
For `COc1ccc(C(=O)N(CC(=O)Nc2cc(F)cc(F)c2)C2CCCCC2)cc1`, the logD [1] was 3.7.
For `O=C(CN(CC1CC1)C(=O)c1ccc(-c2ccccn2)cc1)Nc1cc(F)cc(F)c1`, the CL [2] was under 0.5 mL/min/g, the CL [3] was 5 mL/min/g and the logD [1] was 3.1.
In the case of `COc1ccc(C(=O)N(Cc2csc(-c3ccccc3)n2)C2CCCCC2)cc1`, the logD [1] is reported as 4.6.
With `O=C(CN(C(=O)c1ccc(-c2ccccn2)cc1)C1CCCC1)Nc1cc(F)cc(F)c1` the CL [2] was 1.9 mL/min/g, the CL [3] was 3.7 mL/min/g and the logD [1] was 3.4.
Work on `O=C(CN(C(=O)C1CCOCC1)C1CCCCC1)Nc1cc(F)cc(F)c1` yielded a logD [1] of 3.
`COc1ccc(C(=O)N(Cc2cn(-c3ccccc3)nn2)C2CCCCC2)cc1` gave a logD [1] of 3.5.
For `COc1ccc(C(=O)N(Cc2[nH]ncc2-c2ccccc2)C2CCCCC2)cc1`, the logD [1] was 3.1.
With `Cn1ccc(C(=O)N(CC(=O)Nc2cc(F)cc(F)c2)C2CCCCC2)n1` the logD [1] was 3.
`CCC(C)N(CC(=O)Nc1cc(F)cc(F)c1)C(=O)c1ccc(-c2ccccn2)cc1` (configuration not stated) showed a CL [2] of 4.3 mL/min/g, a CL [3] of 3.8 mL/min/g and a logD [1] of 3.3.
Work on `O=C(CN(C(=O)c1ccc(-c2ccccn2)cc1)C1CCOC1)Nc1cc(F)cc(F)c1` (configuration not stated) yielded a CL [2] of 3.9 mL/min/g, a CL [3] of 3.2 mL/min/g and a logD [1] of 2.5.
With `O=C(CN(C(=O)c1cccnc1)C1CCCCC1)Nc1cc(F)cc(F)c1` the logD [1] was 2.7.
For `COc1ccc(C(=O)N(Cc2c(C)noc2-c2ccccc2)C2CCCCC2)cc1`, the logD [1] was 4.1.
For `O=C(CN(C(=O)c1ccc(-n2ccnc2)cc1)C1CCCCC1)Nc1cc(F)cc(F)c1`, the CL [2] was 6.1 mL/min/g, the CL [3] was 1.2 mL/min/g and the logD [1] was 2.7.
